Legend:
[1] = species on record: Rattus norvegicus; assay: In vitro inhibition of LTC4/D4 (leukotriene) production in rat peritoneal mononuclear cells.; type: functional, cell-based
Procedure, shortened: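 Rat peritoneal mononuclear cells challenged with calcium ionophore A23187 in presence of cysteine. Initial screen at 10 μg/mL, duplicate determinations, expressed as percent of control. IC50 from follow-up testing, interpolated from log dose–response plot. LTC4/D4 measured by guinea pig ileum bioassay (atropinized, mepyramine-treated) or, later, LTC4-selective radioimmunoassay.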

[2] = biological target: T1, Polyunsaturated fatty acid 5-lipoxygenase (Rattus norvegicus) (UniProt P12527); assay: Ex vivo inhibition of LTB4 production in rat blood following 50 mg/kg p.o.; type: functional, organism-based; set-up: dose 50 mg/kg; conditions: at 50 mg/kg
T1 sequence (whole entry): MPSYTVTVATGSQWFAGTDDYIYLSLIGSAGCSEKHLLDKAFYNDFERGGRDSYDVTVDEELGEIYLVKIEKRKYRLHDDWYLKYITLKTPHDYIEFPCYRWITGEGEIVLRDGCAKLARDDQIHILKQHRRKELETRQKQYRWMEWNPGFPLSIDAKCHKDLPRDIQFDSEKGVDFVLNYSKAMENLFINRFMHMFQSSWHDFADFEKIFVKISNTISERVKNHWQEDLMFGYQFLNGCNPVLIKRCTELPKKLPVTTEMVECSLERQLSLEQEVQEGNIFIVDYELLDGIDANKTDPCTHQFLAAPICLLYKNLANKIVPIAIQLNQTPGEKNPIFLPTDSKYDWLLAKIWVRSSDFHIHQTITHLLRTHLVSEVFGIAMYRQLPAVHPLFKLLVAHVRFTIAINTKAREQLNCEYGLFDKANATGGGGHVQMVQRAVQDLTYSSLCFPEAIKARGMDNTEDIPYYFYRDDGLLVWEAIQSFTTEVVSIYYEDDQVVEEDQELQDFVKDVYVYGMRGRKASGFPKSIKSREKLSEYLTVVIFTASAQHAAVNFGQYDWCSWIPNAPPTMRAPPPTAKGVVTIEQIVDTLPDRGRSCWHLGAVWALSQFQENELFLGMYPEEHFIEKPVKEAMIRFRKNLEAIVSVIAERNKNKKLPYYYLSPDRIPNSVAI
Procedure, shortened: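 Male Sprague-Dawley rats (225–275 g), fasted 18 h, given test compound orally at 50 mg/kg; controls got vehicle; five rats per compound. At 2 h, anesthetized; heparinized blood from vena cava. Blood (1.0 mL) stimulated with A23187 (30 μM), 30 min, 37 °C; plasma LTB4 by radioimmunoassay. Percent inhibition from mean treated vs mean control; Wilcoxon rank sum.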

[3] = species on record: Rattus norvegicus; assay: Ex vivo inhibition of LTB4 production was determined; type: functional, organism-based
Procedure, shortened: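 Male Sprague-Dawley rats (225–275 g), fasted 18 h, given 50 mg/kg orally in 1.0 mL solution; controls received 1.0 mL vehicle; five rats per compound. Heparinized vena cava blood taken 2 h post-dose under anesthesia; 1.0 mL stimulated with A23187 (30 μM) 30 min at 37 °C. Plasma LTB4 by radioimmunoassay; percent inhibition from group mean vs control mean; Wilcoxon rank sum statistics.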

[4] = Rattus norvegicus, read-out: IC50

Structure (SMILES) | IC50 [1, 4] [nM] | also measured
COc1c(-c2ccccc2)c(-c2ccccc2)c(OC(C)=O)c2ccccc12 | 11000 | 
CCCCc1cccc2c(OC)c(CC)c(CC)c(OC(C)=O)c12 | 14100 | inhibition [2]: 30.5%
CCCCc1cc(OC)c2ccc(OC)cc2c1OC(C)=O | 1380 | 
CCCCCc1c(C(=O)OCC)c(OC(C)=O)c2ccccc2c1OC | 8920 | 
CCc1c(CC)c(OC(C)=O)c2c(C)c(C)c(C)c(C)c2c1OC | 37300 | inhibition [2]: -4.9%
COc1cc(-c2ccccc2)c(OC(C)=O)c2ccn(C)c12 | 3860 | 
CCc1c(CC)c(OC)c2c(ccn2C)c1OC(C)=O | 2030 | 
CCCCc1cc(OC)c2c(C)c(C)c(C)c(C)c2c1OC(C)=O | 44000 | inhibition [2]: 41.2%
CCCCc1cc(OC)c2ccccc2c1O | 1470 | 
CCCc1c(CCC)c(OC(C)=O)c2ccccc2c1OC | 1430 | 
CCc1c(CC)c(OC(C)=O)c2c(C)ccc(C)c2c1OC | 13000 | inhibition [2]: 50.6%
CCCCc1cc(OC)c2ccccc2c1OC | 40900 | 
O=C1C=CC(=O)c2ccccc21 |  | IC50 [3]: < 20000 nM
C=Cc1c(OCC)c(OC)c2ccccc2c1OC |  | IC50 [1]: Not Active
CCOc1c(C(C)O)c(OC)c2ccccc2c1OC (stereo unspecified) | 86000 | 
CCOc1c(C(C)O[Si](C)(C)C(C)(C)C)c(OC(C)=O)c2ccccc2c1OC (stereo unspecified) | 23900 | 
CCCCc1cc(OC)c2c(C)ccc(C)c2c1OC(C)=O | 7350 | inhibition [2]: 19.1%
CCCCc1c(CC)c(OC(C)=O)c2ccccc2c1OC | 1130 | 

Structure (SMILES) | IC50 [1, 4] [nM] | also measured
CCCCc1cc(OC)c2c(C)cc(C)c(C)c2c1OC(C)=O | 11900 | inhibition [2]: 35.4%
CCOC(=O)c1c(-c2ccccc2)c(OC(C)=O)c2ccccc2c1OC | 5810 | 
CCCCC1=CC(=O)c2sccc2C1=O | 23500 | 
CCCCc1cc(OC)c2occc2c1O | 11900 | 
COc1c(-c2ccccc2)c(-c2ccccc2)c(OC(C)=O)c2ccn(C)c12 |  | IC50 [1]: Not Active
COc1cc(-c2ccccc2)c(O)c2ccoc12 | 2200 | 
CCCCc1c(CCCC)c(OC)c2occc2c1O | 1150 | 
CCCCC1=CC(=O)c2occc2C1=O | 2050 | 
CCCCc1c(CC)c(OC)c2ccccc2c1OC(C)=O | 990 | 
COc1c(C)c(-c2ccccc2)c(O)c2ccoc12 | 1250 | 
COc1c(-c2ccccc2)c(-c2ccccc2)c(O)c2ccoc12 | 4390 | 
CCCCCc1c(C(=O)OCC)c(OC)c2ccccc2c1OC(C)=O | 940 | 
CCCCc1c(CCCC)c(OC(C)=O)c2ccccc2c1OC | 6020 | inhibition [2]: 29.2%
CCOC(=O)c1c(CC)c(OC)c2ccccc2c1OC(C)=O | 3760 | 
CCc1c(CC)c(OC(C)=O)c2c(C)c(C)cc(C)c2c1OC | 15700 | inhibition [2]: 14.7%
CCCCc1cc(OC)c2sccc2c1O | 1050 | 
CCOC(=O)c1c(CC)c(OC(C)=O)c2ccccc2c1OC | 1160 | 
CCCCC1=CC(=O)c2ccccc2C1=O | 2240 | 

The next lines start with results.

IC50 [1, 4] [nM] | Structure (SMILES) | also measured
940 | CCCCc1ccc2c(OC(C)=O)c(CC)c(CC)c(OC)c2c1 | inhibition [2]: 17%
760 | CCCCc1c(C)c(OC)c2c(ccn2C)c1OC(C)=O | 
720 | CCCCc1cc(OC)c2c(ccn2C)c1OC(C)=O | 
620 | CCCCc1cc(OC)c2c(C)cccc2c1OC(C)=O | inhibition [2]: 31.8%
890 | CCc1c(CC)c(OC)c2c(OC)cccc2c1OC(C)=O | 
260 | CCCCc1cc(OC)c2c(OC)cccc2c1OC(C)=O | inhibition [2]: 17.5%
460 | CCCCc1cc(OC)c2sccc2c1OC(C)=O | 
440 | CCCCc1cc(OC)c2ccccc2c1OC(C)=O [BUNAPROLAST] | inhibition [2]: 61.1%
400 | CCc1c(CC)c(OC(C)=O)c2ccccc2c1OC | inhibition [2]: 74.8%
200 | CCCCc1c(C)c(OC)c2ccccc2c1OC(C)=O | 
480 | CCCCc1ccc2c(OC(C)=O)c(CCCC)cc(OC)c2c1 | inhibition [2]: 19.2%
110 | CCCCc1cc(OC)c2occc2c1OC(C)=O | 
760 | CCCCc1c(C)c(OC(C)=O)c2ccn(C)c2c1OC | 
690 | CCc1c(CC)c(OC(C)=O)c2cc(OC)ccc2c1OC | 
830 | CCc1c(CC)c(OC)c2c(C)cccc2c1OC(C)=O | inhibition [2]: 40.6%
